# Screening results (PubChem)
# This is a sample that favours compounds with a hit; in the whole collection about 4.3% have one here.
# STAT3 act = IL-6 driven STAT3 reporter potentiators, primary screen, U3A cells, luciferase, luminescence, MLSCN library | IL-6 STAT3-luciferase reporter; 100% = signal with IL-6 EC80 alone | activation (% of control), % at 5.6 µM | actives 0.91% (n = 190,000) | AID 871, 2007;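 active = activation above the screen-wide mean of compound activation plus 3 SD, cut at about 130% in these data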;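 note: 0% = background luminescence of wells with medium and substrate only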
#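 Detection: reporter luminescence signal / Assay system: STAT1-lacking human U3A cells, STAT3 luciferase reporter / Incubation: compound pre-incubation 1 h before IL-6, then 6 h stimulation at 37 °C / Control set: IL-6-only high control / Read-out: % activation relative to IL-6 control / Probe or stimulus: Interleukin-6, 33 ng/mL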
# STAT1 act = STAT1 signaling activators, primary screen, cell-based, HTS, luciferase reporter. actives 2.6% (n = 200,000). activation (% of control), % at 5.5 µM. AID 932, 2007. NIH 3T3 STAT1-luciferase reporter, IFN-gamma, luminescence; 100% = IFN-gamma alone, no compound;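 active = activation above the screen-wide mean activation plus 3 SD, cut at about 130% in these data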;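 note: raw ratio to IFN-gamma control signal so 100% means no change and 0% no light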
# STAT1 blocker = STAT1 signaling inhibitors, primary screen, cell-based, HTS, luciferase reporter | NIH 3T3 STAT1-luciferase reporter, IFN-gamma, luminescence | inhibition, % at 5.5 µM | actives 0.35% (n = 200,000) | AID 920, 2007;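 active = inhibition above a set limit, the mean inhibition across all tested compounds plus 3 SD, cut at about 34% in these data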;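 note: 0% = IFN-gamma with DMSO and 100% = IFN-gamma with 300 µM nifuroxazide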
# STAT3 inh = IL-6 driven STAT3 reporter inhibitors, primary screen, U3A cells, luciferase, luminescence, MLSCN library; inhibition, % at 5.5 µM; actives 0.89% (n = 190,000); IL-6 STAT3-luciferase reporter; host cell line lacks STAT1;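 active = inhibition above the mean inhibition across all screened compounds plus 3 SD, cut at about 44% in these data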;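 note: 0% = DMSO only wells and 100% = 100 µM nifuroxazide control wells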
# Numbers without * were called inactive.
SMILES,STAT3 act,STAT1 act,STAT1 blocker,STAT3 inh
Cc1ccccc1OCC(O)Cn1nnc2ccccc21 (centres undefined),108,142*,-50,-6
CCn1c(O)c(N=NC(=S)NCC2CCCO2)c2ccccc21 (centres undefined),92,90,11,10
Cc1ccc(C)n1-n1c(C)nc2sc(-c3ccccc3)cc2c1=O,80,128,-31,27
Cc1cccc(/C(N)=N/OC(=O)c2ccc(Br)o2)c1,117,132*,-32,-24
CN(Cc1nccn1C)C(=O)c1cc(COc2ccc3ncccc3c2)on1,85,86,14,22
COc1ccc(C(=O)Nc2ccc(Cl)c(Cl)c2)c(OC)n1,136*,131*,-34,-40
O=C(Nc1cccc(Br)c1)c1cc2ccccc2o1,110,142*,-46,-9
CCc1nnc(NC(=O)c2cc3ccccc3oc2=O)s1,83,108,-9,24
O=[N+]([O-])c1cccc(S(=O)(=O)c2ccc(NCCO)c([N+](=O)[O-])c2)c1,97,90,9,9
Cc1ccsc1C(=O)OCC(=O)Nc1sccc1C(N)=O,98,132*,-36,8
CCCOC(=O)c1ccc(NC(=O)c2ccoc2C)cc1,103,141*,-44,-4
Cn1nnnc1SCC(=O)Nc1ccc2c(c1)OCO2,100,141*,-49,4
Oc1oc(-c2cccc3ccccc23)nc1/C=N/c1nccs1,101,92,9,2
Cc1c(CN2CCCC(C(=O)c3cccc(OC(C)C)c3)C2)c(=O)n(-c2ccccc2)n1C (centres undefined),122,108,-10,-17
CCc1ccc(NC(=O)c2cnn3ccccc23)cc1,22,30,78*,98*
CCCCc1ccc(-c2nc(-c3ccncc3)no2)cc1,100,116,-16,4
COc1ccccc1/C=N/Nc1nncc2ccccc12,97,150*,-55,3
COc1cccc(Oc2ccc3nnc(C(F)(F)F)n3n2)c1,96,101,0,5
c1ccc(-c2ccc(-c3csnn3)cc2)cc1,112,132*,-36,-4
CC(C)c1ccc(Nc2ncccc2C(=O)O)cc1,94,143*,-48,11
Cc1cccc(CN2CCN(Cc3nc4c(s3)CCCC4)CC2CCO)n1 (centres undefined),108,91,7,-3
O=C(c1ccc(F)cc1)n1ccc(-c2cnc(-c3ccccc3)s2)n1,103,136*,-39,3
O=C(Nc1ccc([N+](=O)[O-])cc1)c1ccccc1F,90,138*,-43,14
Cc1cc(/C=N/n2cnnc2)c(C)n1-c1ccc(Cl)cc1,100,93,9,3
O=C(Nc1ccccc1)N1CCN(S(=O)(=O)c2ccccc2)CC1,104,94,5,2
SMILES,STAT3 act,STAT1 act,STAT1 blocker,STAT3 inh
O=C1N=c2ccccc2=C1c1c(O)n(-c2cccc(F)c2)[nH]c1=O,110,98,2,-12
O=C(NC(=S)Nc1cccnc1)c1cc2ccccc2o1,97,131*,-35,8
O=C1N/C(=C/c2ccc(N3CCCC3)cc2)C(=O)N1c1ccccc1,104,131*,-34,-2
COc1ccc(C2CC(c3ccccc3)=NN2C(=O)COC(=O)C2(C)CC2(Cl)Cl)cc1 (centres undefined),107,97,2,-7
Cc1ccnc(SCC(=O)c2ccc(Br)cc2)c1C#N,109,146*,-51,-1
O=C(NC12CC3CC(CC(C3)C1)C2)N1CCN(C(=O)c2ccco2)CC1,108,108,-13,-4
Cn1c(NCc2ccc(Cl)cc2)nc2ccccc21,101,136*,-39,8
CCOC(=O)N/N=C(\C)c1ccccc1OC(F)F,106,93,8,-4
Cc1cc(C(=O)NC(=S)Nc2ccccc2N2CCCC2)ccc1[N+](=O)[O-],107,104,-4,-14
CC(=Nc1ccccc1)C1=C(O)COC1=O,102,106,-7,5
CCc1nnc(N2C(=O)c3cccc4cccc(c34)C2=O)s1,135*,97,3,-41
N#C/C(=N\Nc1ccccc1F)C(=N)N1CCCCC1,112,148*,-57,-12
Clc1ccccc1Cn1nnc(-c2ccccc2)n1,109,141*,-46,-2
CCCc1ccc(-c2cc(C(=O)Nc3ccc([N+](=O)[O-])cn3)c3ccccc3n2)cc1,83,102,-2,23
COc1ccc(/C=C/C(=O)c2c(O)cc(C)oc2=O)c(OC)c1,123,138*,-42,-28
Cc1ccsc1/C=C/C(=O)O,95,101,-3,8
CCC(=O)Nc1ccc2c(c1)C(=O)c1ccccc1C2=O,94,148*,-54,14
O=C(NC1CCCCC1)c1cc(-c2ccco2)on1,95,130*,-33,12
O=C(NCc1ccccc1)c1cccc(COc2cc(Cl)ccc2Cl)c1,109,135*,-39,-12
Cc1cc(C)c2nc(N3CCC(C(=O)NCCCN4CC(C)CC(C)C4)CC3)sc2c1 (centres undefined),108,118,-21,-7
Cc1c(C(=O)O)cnc2cc(-c3ccc(Cl)cc3)nn12,107,108,-7,-8
Cc1cccc(-n2ncc3c(NCc4cccs4)ncnc32)c1,102,131*,-34,2
CCN1C(=O)/C(=C/C=C2/SCCN2C)SC1=S,51,152*,-58,59*
N#Cc1c(NC(=O)CSc2nc(N)cc(=O)[nH]2)sc2c1CCCC2,93,88,10,11
CC(=O)c1cc(-c2ccc(F)cc2)n(CCC(=O)Nc2cccc(C)n2)c1C,102,97,3,5
SMILES,STAT3 act,STAT1 act,STAT1 blocker,STAT3 inh
COc1cc([N+](=O)[O-])ccc1NC(=O)CSc1nnc(C)c(C)n1,105,94,5,0
O=C(c1ccc(Cl)cc1)c1cnc(-c2ccc(Cl)cc2)s1,92,90,11,12
CC(C)CN1C(=O)c2ccc(C(=O)Nc3c[nH]c(=O)[nH]c3=O)cc2C1=O,89,100,-2,19
COc1cc(C2=NC(CO)(CO)CO2)cc(OC)c1OC,99,103,-3,2
Clc1ccc(-c2noc(COc3ccccc3)n2)cc1,99,107,-9,8
Cc1cc(/C=c2/sc3nc4ccccc4n3c2=O)c(C)n1-c1ccccn1,13,23,86*,104*
O=C(/C=C\Nc1cccc(F)c1)c1ccc2c(c1)OCO2,21,63,51*,96*
Cc1ccn2cc(-c3ccc(NS(=O)(=O)c4ccccc4)cc3)nc2c1,91,130*,-34,13
COc1ccc(C2=NN(S(C)(=O)=O)C(c3ccc4nccnc4c3)C2)cc1 (centres undefined),109,136*,-40,-14
Cc1c(NC(=O)c2cccs2)cccc1-c1nc2ccccc2s1,100,105,-5,2
O=C(Nc1ccc(N2CCN(C(=O)c3ccc(Cl)cc3)CC2)cc1)c1ccc([N+](=O)[O-])o1,106,139*,-46,-2
O=C(CNc1ccccc1OC(F)F)N1CCc2ccccc21,101,143*,-49,2
c1ccc(-c2ccc(-c3nc(-c4cccnc4)no3)cc2)cc1,98,137*,-39,8
Cc1cc(=O)[nH]c(N/N=C/c2sccc2C)n1,102,111,-12,-5
